The values below come from ChEMBL document CHEMBL1135663, “Probing opioid receptor interactions with azacycloalkane amino acids. Synthesis of a potent and selective ORL1 antagonist” (J Med Chem, 2002).

Each structure is given as a SMILES string. Several values for one entry are separate records, joined by “and”; a condition that tells them apart may be missing. Equal values may be shown once.

Test [1] concerns the target Delta-type opioid receptor (Homo sapiens, UniProt P41143). The test is described as follows: Binding affinity for opioid receptor type, human Opioid receptor delta 1 expressed in membrane homogenates of COS-1 or CHO cells. Type of test: cell-based.
Test [2] deals with T1, Nociceptin receptor (Homo sapiens, UniProt P41146). The test is described as follows: Binding affinity for opioid receptor like type, human Opioid receptor like 1 expressed in membrane homogenates of COS-1 or CHO cells. Type of test: cell-based.
Test [3] addresses T2, Mu-type opioid receptor (Homo sapiens, UniProt P35372). The experiment in a line: Binding affinity for opioid receptor type, human Opioid receptor mu 1 expressed in membrane homogenates of COS-1 or CHO cells. Type of test: cell-based.
Test [4] deals with T3, Kappa-type opioid receptor (Homo sapiens, UniProt P41145). The experiment in a line: Binding affinity for opioid receptor type, human Opioid receptor kappa 1 expressed in membrane homogenates of COS-1 or CHO cells. The class given is cell-based.
Test [5] addresses T2, Mu-type opioid receptor. The experiment in a line: Stimulation of [35S]GTP-gamma-S, binding using COS-human Opioid receptor mu 1 membranes. Type of test: functional. In outline: (§1)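 Agonist-stimulated [35S]GTPγS binding to 5 μg membranes from COS cells transiently expressing human KOR or MOR. Incubation was 1 h at 30 °C with 0.2 nM [35S]GTPγS, GDP and increasing ligand concentrations, giving concentration–response data. Mean ± SEM of at least two separate experiments, each in triplicate.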
In general terms: Binding of GTPγS marks nucleotide exchange on a G protein.

Test [6] deals with T3, Kappa-type opioid receptor. The test is described as follows: Stimulation of [35S]GTP-gamma-S, binding using COS-human Opioid receptor kappa 1 membranes. The class given is functional. The essentials:
as §1

Test [7] has as its target T2, Mu-type opioid receptor. The experiment in a line: Maximal activation of [35S]GTP-gamma-S, binding using COS-human Opioid receptor mu 1 membranes. The class given is functional. In outline:
(§2)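 Membranes (5 μg) from COS cells transiently transfected with human KOR or MOR, incubated 1 h at 30 °C with 0.2 nM [35S]GTPγS, GDP and increasing ligand concentrations. Maximal activation is given as percentage of basal [35S]GTPγS binding. Mean ± SEM of at least two separate experiments, each in triplicate.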

The target of test [8] is T3, Kappa-type opioid receptor. The test is described as follows: Maximal activation of [35S]GTP-gamma-S, binding using COS-human Opioid receptor kappa 1 membranes. The class given is functional. In outline:
as §2

In test [9] the target is T1, Nociceptin receptor.

Chain of Delta-type opioid receptor (P41143 whole entry): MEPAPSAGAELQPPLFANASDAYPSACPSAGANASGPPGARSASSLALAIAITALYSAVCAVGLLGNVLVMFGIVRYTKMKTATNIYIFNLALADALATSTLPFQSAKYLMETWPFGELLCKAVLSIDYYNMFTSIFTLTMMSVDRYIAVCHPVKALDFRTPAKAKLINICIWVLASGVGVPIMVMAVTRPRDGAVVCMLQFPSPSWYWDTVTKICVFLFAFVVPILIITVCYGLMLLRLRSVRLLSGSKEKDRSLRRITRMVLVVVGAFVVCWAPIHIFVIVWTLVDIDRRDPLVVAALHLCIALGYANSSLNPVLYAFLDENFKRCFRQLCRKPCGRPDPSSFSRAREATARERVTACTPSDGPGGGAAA
T2 sequence (P35372 whole entry): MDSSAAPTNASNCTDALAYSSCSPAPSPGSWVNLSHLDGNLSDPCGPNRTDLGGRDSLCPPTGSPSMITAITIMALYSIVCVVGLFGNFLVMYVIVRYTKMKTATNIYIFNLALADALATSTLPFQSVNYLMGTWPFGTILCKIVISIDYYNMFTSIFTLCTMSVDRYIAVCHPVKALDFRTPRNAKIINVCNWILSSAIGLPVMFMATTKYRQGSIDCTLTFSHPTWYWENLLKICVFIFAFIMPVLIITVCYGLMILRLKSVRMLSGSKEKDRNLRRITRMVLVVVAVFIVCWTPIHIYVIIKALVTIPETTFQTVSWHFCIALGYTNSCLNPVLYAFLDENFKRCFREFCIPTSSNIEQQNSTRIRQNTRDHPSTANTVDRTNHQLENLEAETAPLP
T3 sequence (P41145 whole entry): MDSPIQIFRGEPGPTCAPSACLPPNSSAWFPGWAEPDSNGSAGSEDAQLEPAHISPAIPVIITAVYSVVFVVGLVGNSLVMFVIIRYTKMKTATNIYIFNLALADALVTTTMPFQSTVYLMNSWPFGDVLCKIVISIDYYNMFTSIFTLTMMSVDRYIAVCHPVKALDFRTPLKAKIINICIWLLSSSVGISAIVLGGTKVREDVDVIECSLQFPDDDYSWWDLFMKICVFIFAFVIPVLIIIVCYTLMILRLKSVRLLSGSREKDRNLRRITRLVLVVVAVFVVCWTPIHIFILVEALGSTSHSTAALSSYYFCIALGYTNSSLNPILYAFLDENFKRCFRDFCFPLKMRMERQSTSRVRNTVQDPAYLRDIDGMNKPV
T1 sequence (P41146 whole entry): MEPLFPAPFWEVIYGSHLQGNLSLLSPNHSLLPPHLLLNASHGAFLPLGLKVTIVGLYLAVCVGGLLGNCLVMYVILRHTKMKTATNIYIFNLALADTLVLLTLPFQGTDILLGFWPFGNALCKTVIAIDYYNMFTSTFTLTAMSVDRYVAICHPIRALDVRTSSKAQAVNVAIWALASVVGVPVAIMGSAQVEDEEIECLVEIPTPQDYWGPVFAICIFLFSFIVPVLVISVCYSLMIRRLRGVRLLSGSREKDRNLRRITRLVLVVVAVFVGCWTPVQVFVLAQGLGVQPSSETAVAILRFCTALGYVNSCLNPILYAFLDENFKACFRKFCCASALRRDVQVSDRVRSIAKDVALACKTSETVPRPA

The Ki is the dissociation constant of the complex between target and ligand, obtained from inhibition or displacement. A low value points to a stronger hold on the target. Turning to `CC(=O)N[C@@H](CCCN=C(N)N)C(=O)N[C@H](CC1CCCCC1)C(=O)N[C@@H](Cc1ccccc1)C(=O)N1[C@H](C(=O)N[C@H](CCCN=C(N)N)C(=O)N[C@H](Cc2ccc(Cl)cc2)C(N)=O)CC[C@@H]1C(C)(C)C`, the inhibition constant (Ki) in test [1] is 2340 nM; on Nociceptin receptor [2], 1700 nM; on Mu-type opioid receptor [3], 368 nM; in [4], 282 nM.
As a reminder, the EC50 is the concentration that produces a half-maximal response. On to `CC(=O)N[C@@H](CCCNC(=N)N)C(=O)N[C@H](CC1CCCCC1)C(=O)N[C@H]1CC[C@H]2CC[C@@H](C(=O)N[C@H](CCCNC(=N)N)C(=O)N[C@H](Cc3ccc(Cl)cc3)C(N)=O)N2C1=O`, for which the results for the EC50 (at Mu-type opioid receptor [5]; in test [6]) were 1400 nM and greater than 1000 nM, respectively. Also, the inhibition constant (Ki) came out at 5200 nM in test [1] (cos-1), 44 nM on Nociceptin receptor [2] (cos-1), 75 nM on Mu-type opioid receptor [3] (cos-1) and 190 nM in test [4] (cos-1).
Consider `CC(=O)N[C@@H](CCCN=C(N)N)C(=O)N[C@H](CC1CCCCC1)C(=O)N[C@H]1C[C@H]2CCC[C@@H](C(=O)N[C@H](CCCN=C(N)N)C(=O)N[C@H](Cc3ccc(Cl)cc3)C(N)=O)N2C1=O`, for which the inhibition constant Ki in test [1] (cos-1) turned out to be 10900 nM; at Nociceptin receptor [2] (cos-1), 2130 nM; at Mu-type opioid receptor [3] (cos-1) it was 2700 nM; in [4] (cos-1) it was 1080 nM.
On to `CC(=O)N[C@@H](CCCN=C(N)N)C(=O)NC(CC1CCCCC1)C(=O)NC1CC[C@H]2CCC[C@@H](C(=O)N[C@H](CCCN=C(N)N)C(=O)NC(Cc3ccc(Cl)cc3)C(N)=O)N2C1=O` (stereo in doubt), for which the Activity at Mu-type opioid receptor [7] came out at 141%; in test [8] it was 117%. Also, the figures for the concentration giving a half-maximal response (EC50) (on Mu-type opioid receptor [5]; in [6]) were 2800 nM and greater than 1000 nM, respectively. The inhibition constant Ki in test [1] came out at 7050 nM; on Nociceptin receptor [2], 35 nM; at Mu-type opioid receptor [3] it was 496 nM; in test [4] it was 441 nM.
As for `CC(=O)N[C@@H](CCCN=C(N)N)C(=O)NC(CC1CCCCC1)C(=O)N[C@H]1CC[C@@H]2SC[C@H](C(=O)N[C@H](CCCN=C(N)N)C(=O)NC(Cc3ccc(Cl)cc3)C(N)=O)N2C1=O` (stereo in doubt), the Ki in test [1] (cos-1) amounted to 222 nM; on Nociceptin receptor [2] (cos-1), 34 nM; on Mu-type opioid receptor [3] (cos-1), 53 nM; in [4] (cos-1) it was 78 nM. The same compound came in with a Ke at Nociceptin receptor [9] of 40 nM.
Regarding `CC(=O)N[C@@H](CCCN=C(N)N)C(=O)NC(CC1CCCCC1)C(=O)N[C@H]1CC[C@H]2SC[C@@H](C(=O)N[C@H](CCCN=C(N)N)C(=O)NC(Cc3ccc(Cl)cc3)C(N)=O)N2C1=O` (stereo in doubt), the Activity is 207% on Mu-type opioid receptor [7]; 122% and 120% in [8]. The compound further yielded a Ke on Nociceptin receptor [9] of 400 nM.
